Measurements taken from ChEMBL document CHEMBL1131089, “Physical parameters and biological stability of yttrium(III) diethylenetriaminepentaacetic acid derivative conjugates” (J Med Chem, 1998).

Key:
[1] = Yttrium(III) stability constant of the compound.; type: physicochemical
Outline: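 Spectrophotometric competition at 25 °C, μ = 0.1 M. Y(III) (3.950 × 10⁻⁶ M) with Arsenazo III (2.00 × 10⁻⁵ M) at pH 3.90, titrated with ligand aliquots. Absorbance drop at 652 nm after each equilibration gave conditional constants, converted to log K. Y–AAIII ML and ML₂ constants and extinction coefficients first obtained by titrating dye with YCl₃.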

[2] = organism: Mus musculus; test: Percent injected dose per gram at 168 hour for mice injected with 88Y-Ligand-B 72.3; type: functional, organism-based
[3] = Fraction of 88Y (%) released from chelate after incubation in serum for 15 hours; type: ADME
Outline: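 p-Nitrobenzyl DTPA derivatives converted to p-isothiocyanato form, conjugated to antibody B72.3, labeled with 88Y. Conjugates incubated in serum 15 h; released 88Y assessed by size-exclusion HPLC (TSK 3000SW, MES/Cl− buffer 0.02 M MES, 0.15 M NaCl, pH 6.5). 88Y-albumin eluted at 7.7 min, assigned against molecular weight standard. Injectate aliquots counted for HPLC recovery.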

Structure (SMILES)	Log K [1]	ID/g femur [2] [%]	88Y-serum [3] [%]
O=C(O)CN(CCN(CC(=O)O)[C@@H]1CCCC[C@H]1N(CC(=O)O)CC(=O)O)CC(=O)O	24.2	–	–
CC(CN(CC(=O)O)CC(=O)O)N(CC(=O)O)CC(Cc1ccc([N+](=O)[O-])cc1)N(CC(=O)O)CC(=O)O (centres undefined)	22.5	3	4.84
O=C(O)CN(CC(=O)O)[C@@H](Cc1ccc([N+](=O)[O-])cc1)CN(CC(=O)O)[C@@H]1CCCC[C@H]1N(CC(=O)O)CC(=O)O	24.4	6.1	18.5
O=C(O)CN(CC(=O)O)[C@H](Cc1ccc([N+](=O)[O-])cc1)CN(CC(=O)O)[C@@H]1CCCC[C@H]1N(CC(=O)O)CC(=O)O	24.7	3.6	3.79
O=C(O)CN(CCN(CC(=O)O)CC(=O)O)CCN(CC(=O)O)CC(=O)O [PENTETIC ACID]	22.4	–	–
CC(CN(CC(=O)O)CC(Cc1ccc([N+](=O)[O-])cc1)N(CC(=O)O)CC(=O)O)N(CC(=O)O)CC(=O)O (centres undefined)	22.5	2.5	6.27
O=C(O)CN(CCN(CC(=O)O)C(Cc1ccc([N+](=O)[O-])cc1)CN(CC(=O)O)CC(=O)O)CC(=O)O (centres undefined)	21.7	5.2	7
O=C(O)CN(CCN(CC(=O)O)CC(Cc1ccc([N+](=O)[O-])cc1)N(CC(=O)O)CC(=O)O)CC(=O)O (centres undefined)	21.5	4.3	–
